Molecules are shown by their SMILES.

In series [1] the test system is Rattus norvegicus. The experiment in a line: Antiinflammatory activity in albino rat assessed as inhibition of carrageenan-induced paw edema at 0.28 mmol/kg, po administered 30 mins prior to carrageenan-challenge measured after 5 hrs relative to control. The series is classed as functional. The procedure, abridged: (§1)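 Male albino rats in groups of four were fasted 24 h with water allowed. Dosing was oral at 0.28 mmol/kg, suspended in 0.5% w/v CMC; controls got CMC alone. After 30 min, 0.1 ml of 1% carrageenan in saline went subplantar into the right hind paw and saline into the left. Paw thickness was read by caliper before and at 1–5 h. % inhibition = [(VR−VL)control−(VR−VL)treated]/(VR−VL)control ×100. Mean ± SEM, n = 4, one-way ANOVA vs control.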

Series [2] relates to Rattus norvegicus. The experiment in a line: Antiinflammatory activity in albino rat assessed as inhibition of carrageenan-induced paw edema at 0.28 mmol/kg, po administered 30 mins prior to carrageenan-challenge measured after 3 hrs relative to control. The series is classed as functional. The procedure, abridged:
as §1
(In general: The carrageenan paw model is a standard test of acute inflammation.)

Series [3] relates to Rattus norvegicus. The experiment in a line: Ulcerogenic activity in albino rat carrageenan-induced paw edema model assessed as ulcer index at 0.28 mmol/kg, po (reference value: 0.60 +/- 0.05). The series is classed as toxicity, organism-based. Particulars: in vivo. The method in brief: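 Rats given the compound orally at 0.28 mmol/kg, suspended in 0.5% aqueous CMC; vehicle-only control, n = 4 per group. Gastric ulcers graded by area: I (<1 mm²), II (1–3 mm²), III (>3 mm²). Ulcer index = 1×(level I count) + 2×(level II) + 3×(level III). Mean ± SEM, one-way ANOVA versus control.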

For series [4], the system named is Rattus norvegicus. The experiment in a line: Antiinflammatory activity in albino rat assessed as inhibition of carrageenan-induced paw edema at 0.28 mmol/kg, po administered 30 mins prior to carrageenan-challenge measured after 2 hrs relative to control. The series is classed as functional. The method in brief:
as §1

In series [5] the test system is Rattus norvegicus. The experiment in a line: Antiinflammatory activity in albino rat assessed as inhibition of carrageenan-induced paw edema at 0.28 mmol/kg, po administered 30 mins prior to carrageenan-challenge measured after 4 hrs relative to control. Format: functional. The procedure, abridged:
as §1

In series [6] the test system is Rattus norvegicus. Put plainly: Antiinflammatory activity in albino rat assessed as inhibition of carrageenan-induced paw edema at 0.28 mmol/kg, po administered 30 mins prior to carrageenan-challenge measured after 1 hr relative to control. Format: functional. The procedure, abridged:
as §1

On to `C=CCn1c(SCC(=O)Nc2ccc(C(C)=O)cc2)nnc1-c1ccc(OC)cc1`, for which the inhibition in vivo (commonly the share of the control response that was lost under treatment) at 280 µmol/kg worked out at 66% in the series with Rattus norvegicus [1]; 52% in the series with Rattus norvegicus [2]; 51% with Rattus norvegicus [4]; 68% in the series with Rattus norvegicus [5]; 50% in the series with Rattus norvegicus [6]. In addition, the UI in the series with Rattus norvegicus [3] worked out at 8.66.

As to `CCn1c(SCC(=O)Nc2ccc(C(C)=O)cc2)nnc1-c1ccc(OC)c(OC)c1`, the inhibition in vivo at 280 µmol/kg in the series with Rattus norvegicus [1] came to 66%; in the series with Rattus norvegicus [2], 62%; with Rattus norvegicus [4], 59%; in the series on Rattus norvegicus [5] it was 69%; with Rattus norvegicus [6], 56%. Also, the UI in the series on Rattus norvegicus [3] turned out to be 3.6.

Consider `C=CCn1c(SCC(=O)Nc2ccc(C(C)=O)cc2)nnc1-c1cc(OC)c(OC)c(OC)c1`, for which the inhibition in vivo at 280 µmol/kg was 64% in the series on Rattus norvegicus [1]; 55% in the series on Rattus norvegicus [2]; 54% in the series with Rattus norvegicus [4]; 68% in the series with Rattus norvegicus [5]; 48% with Rattus norvegicus [6]. Besides, in the series with Rattus norvegicus [3], the UI is reported as 6.49.

Consider `CCn1c(SCC(=O)Nc2ccc(C(C)=O)cc2)nnc1-c1ccccc1`, for which the inhibition in vivo at 280 µmol/kg in the series with Rattus norvegicus [1] turned out to be 66%; in the series with Rattus norvegicus [2], 56%; in the series with Rattus norvegicus [4], 53%; in the series with Rattus norvegicus [5] it was 69%; in the series on Rattus norvegicus [6], 50%. Further, the UI in the series on Rattus norvegicus [3] worked out at 7.12.

For `COc1cc(-c2nnc(SCC(=O)Nc3ccc(C(C)=O)cc3)n2-c2ccccc2)cc(OC)c1OC`, the inhibition in vivo at 280 µmol/kg in the series on Rattus norvegicus [1] amounted to 63%; in the series on Rattus norvegicus [2], 55%; with Rattus norvegicus [4] it was 54%; with Rattus norvegicus [5] it was 68%; in the series on Rattus norvegicus [6], 49%. Moreover, the UI with Rattus norvegicus [3] is reported as 4.38.

Consider `CCn1c(SCC(=O)Nc2ccc(C(C)=O)cc2)nnc1-c1ccc(OC)cc1`, for which the inhibition in vivo at 280 µmol/kg was determined as 62% with Rattus norvegicus [1]; 57% in the series with Rattus norvegicus [2]; 54% in the series on Rattus norvegicus [4]; 65% with Rattus norvegicus [5]; 51% with Rattus norvegicus [6]. In the series with Rattus norvegicus [3], the UI was 10.52.

For `C=CCn1c(SCC(=O)Nc2ccc(C(C)=O)cc2)nnc1-c1ccccc1`, the inhibition in vivo at 280 µmol/kg in the series with Rattus norvegicus [1] amounted to 63%; in the series on Rattus norvegicus [2], 54%; in the series with Rattus norvegicus [4], 52%; in the series with Rattus norvegicus [5], 70%; in the series with Rattus norvegicus [6], 48%. For the same molecule, the UI in the series with Rattus norvegicus [3] is listed as 9.3.

On to `CC(=O)c1ccc(NC(=O)CSc2nnc(-c3ccccc3)n2-c2ccccc2)cc1`, for which the inhibition in vivo at 280 µmol/kg in the series with Rattus norvegicus [1] amounted to 63%; in the series with Rattus norvegicus [2], 62%; in the series on Rattus norvegicus [4], 49%; with Rattus norvegicus [5], 67%; in the series on Rattus norvegicus [6], 41%. The UI with Rattus norvegicus [3] came to 3.38.

Turning to `COc1ccc(-c2nnc(SCC(=O)Nc3ccc(C(C)=O)cc3)n2-c2ccccc2)cc1OC`, the inhibition in vivo at 280 µmol/kg came out at 55% in the series with Rattus norvegicus [1]; 51% with Rattus norvegicus [2]; 43% in the series with Rattus norvegicus [4]; 62% in the series on Rattus norvegicus [5]; 28% with Rattus norvegicus [6]. Besides, the UI with Rattus norvegicus [3] was found to be 8.64.

As to `CCn1c(SCC(=O)Nc2ccc(C(C)=O)cc2)nnc1-c1cc(OC)c(OC)c(OC)c1`, the inhibition in vivo at 280 µmol/kg with Rattus norvegicus [1] worked out at 64%; with Rattus norvegicus [2], 54%; with Rattus norvegicus [4], 50%; with Rattus norvegicus [5] it was 68%; with Rattus norvegicus [6], 46%. Further, the UI in the series on Rattus norvegicus [3] came to 3.34.

With `COc1ccc(-c2nnc(SCC(=O)Nc3ccc(C(C)=O)cc3)n2-c2ccccc2)cc1`, the inhibition in vivo at 280 µmol/kg came to 60% in the series on Rattus norvegicus [1]; 58% in the series with Rattus norvegicus [2]; 42% in the series on Rattus norvegicus [4]; 63% in the series with Rattus norvegicus [5]; 29% in the series with Rattus norvegicus [6]. In the series with Rattus norvegicus [3], the UI turned out to be 5.53.
